Series [1] in a line: Inhibition of 5-HT2AR mRNA expression in zebra fish AB assessed as fold decrease in 2 delta delta CT level at 1 uM by RT-qPCR method relative to control. Type of series: functional, Danio rerio. The essentials:
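Total RNA from zebrafish was extracted with Trizol and reverse-transcribed with MMLV. SYBR Green qPCR: 95 °C 2 min; 40 cycles of 95, 60 and 72 °C, 30 s each; then 72 °C for 5 min. 5-HT2AR was normalized to GAPDH by the 2^−ΔΔCT method; mean ± SD, n = 3.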
On the technique in general: Quantitative PCR measures a nucleic acid by following its amplification.

The target in series [2] is T1, Amine oxidase [flavin-containing] A (Homo sapiens, UniProt P21397).
T1 sequence (P21397 whole entry): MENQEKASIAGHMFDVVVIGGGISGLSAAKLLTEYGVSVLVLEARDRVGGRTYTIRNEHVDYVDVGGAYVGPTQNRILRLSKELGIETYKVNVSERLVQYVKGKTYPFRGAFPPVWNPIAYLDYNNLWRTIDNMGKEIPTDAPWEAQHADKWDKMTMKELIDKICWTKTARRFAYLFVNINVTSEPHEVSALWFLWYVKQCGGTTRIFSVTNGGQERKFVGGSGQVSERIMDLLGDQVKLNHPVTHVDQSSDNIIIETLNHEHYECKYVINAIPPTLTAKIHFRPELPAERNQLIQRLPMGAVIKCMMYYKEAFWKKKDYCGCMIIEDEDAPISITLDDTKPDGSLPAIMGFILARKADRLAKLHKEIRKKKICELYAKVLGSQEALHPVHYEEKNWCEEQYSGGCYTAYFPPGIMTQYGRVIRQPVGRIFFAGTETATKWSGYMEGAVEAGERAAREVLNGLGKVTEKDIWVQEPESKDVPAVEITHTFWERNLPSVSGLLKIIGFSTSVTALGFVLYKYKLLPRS
The series is described as follows: Inhibition of MAO-A (unknown origin) using p-tyramine as substrate preincubated for 15 mins followed by substrate addition and measured after 15 mins by Amplex red fluorescence based microplate reader assay.

The target in series [3] is T2, Amine oxidase [flavin-containing] B (Homo sapiens, UniProt P27338).
T2 sequence (P27338 whole entry): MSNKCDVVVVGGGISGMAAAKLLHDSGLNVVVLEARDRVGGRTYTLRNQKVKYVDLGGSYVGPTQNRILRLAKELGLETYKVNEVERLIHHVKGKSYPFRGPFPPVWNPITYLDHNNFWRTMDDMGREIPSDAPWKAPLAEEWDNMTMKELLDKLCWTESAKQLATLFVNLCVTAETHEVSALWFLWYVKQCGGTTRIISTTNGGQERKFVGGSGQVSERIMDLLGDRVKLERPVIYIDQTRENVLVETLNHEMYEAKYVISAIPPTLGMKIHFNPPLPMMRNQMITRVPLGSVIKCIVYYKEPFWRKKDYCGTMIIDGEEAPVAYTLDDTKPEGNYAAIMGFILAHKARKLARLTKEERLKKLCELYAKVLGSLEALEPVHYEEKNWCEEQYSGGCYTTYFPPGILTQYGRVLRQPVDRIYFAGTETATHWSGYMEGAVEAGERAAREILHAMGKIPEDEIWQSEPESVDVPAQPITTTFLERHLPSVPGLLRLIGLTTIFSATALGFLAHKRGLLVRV
The series is described as follows: Inhibition of MAO-B (unknown origin) using p-tyramine as substrate preincubated for 15 mins followed by substrate addition and measured after 15 mins by Amplex red fluorescence based microplate reader assay.

The species named for the next series is Homo sapiens. The series is described as follows: Selectivity index, ratio of IC50 for inhibition of MAO-B (unknown origin) to IC50 for inhibition of MAO-A (unknown origin). The essentials:
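Amplex Red coupled assay. Test sample was preincubated with MAO-A or MAO-B at 37 °C for 15 min. p-Tyramine substrate working solution was added, with HRP converting the H2O2 formed to resorufin, for a further 15 min at 37 °C. Fluorescence read at Ex 545/Em 590 nm. […] SI = MAO-B IC50 / MAO-A IC50.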

Series [4] in a line: Cytotoxicity against human L02 cells assessed as reduction in cell growth measured after 48 hrs by MTT assay. Format: toxicity, cell-based. In a few lines:
(§1)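 MTT assay: PC12, SH-SY5Y or L02 cells at 5.0 × 10^3 per well were grown for 24 h, treated with compound dilutions from 10 mM DMSO stocks, and cultured 48 h. MTT was then added for 4 h at 37 °C, formazan dissolved in DMSO, and absorbance read at 570 nm. Viability is relative to blank control; IC50 from three repeats. Media contained 10% FBS.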
In general terms: Formazan colour is commonly taken as a measure of viable cells.

Series [5] can be described thus: Cytotoxicity against human SH-SY5Y cells assessed as reduction in cell growth measured after 48 hrs by MTT assay. Format: toxicity, cell-based. The essentials:
as §1

Series [6] can be described thus: Cytotoxicity against rat PC-12 cells assessed as reduction in cell growth measured after 48 hrs by MTT assay. Type of series: toxicity, cell-based. The essentials:
as §1

The subject of series [7] is Mus musculus. The series is described as follows: Antidepressant activity in reserpine-induced mouse assessed as downregulation of 5-HT2AR expression at 20 mg/kg pretreated with reserpine for 3 days followed by compound addition on day 4 to 10 by Western blot analysis. Type of series: functional, organism-based. As to conditions: time 6.0 day. The essentials: (§2)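 ICR mice given reserpine 1 mg/kg i.p. for 3 consecutive days, then treated daily on days 4–10 (saline 10 mL/kg as vehicle control). Whole-brain protein quantified by BCA, diluted to 3 mg/mL, 10 μL run on 4–20% SDS-PAGE, transferred, blocked, primary antibody 4 °C overnight, secondary 1 h room temperature. Relative 5-HT1AR and 5-HT2AR levels, mean ± SD, n = 3.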
In general terms: A western blot detects proteins with antibodies after separation by electrophoresis.

Series [8] has as its system Mus musculus. The series is described as follows: Antidepressant activity in reserpine-induced mouse assessed as increase in 5-HT1AR expression at 20 mg/kg pretreated with reserpine for 3 days followed by compound addition on day 4 to 10 by Western blot analysis. Type of series: functional, organism-based. As to conditions: time 6.0 day. The essentials: as §2

The structures appear in SMILES notation. Calls of active or inactive are those of the source. The rule behind the calls is not given here.

Broadly, the IC50 is the concentration needed to halve the response being measured. With `O=C1c2ccccc2-c2nccc3cc(OCCCN4CCN(c5ccccc5Cl)CC4)cc1c23`, the “fold change (FC)” value in series [1] is listed as 1.886. In addition, the IC50 came to 0.361 µM in [2] and 15.1 µM in [3]. The Ratio IC50 in the series filed under Homo sapiens amounted to 41.9. Further, the IC50 at 48 h in series [4] is above 100 µM; in [5] it was above 10 µM; in [6], above 10 µM.
On to `O=C1c2ccccc2-c2nccc3cc(OCCCCN4CCN(c5ccccc5Cl)CC4)cc1c23`, for which the “fold change (FC)” value in series [1] is 2.575. The 50% inhibitory concentration (IC50) in series [2] was 0.503 µM; in [3], 12.7 µM. Also, the Ratio IC50 in the series listed under Homo sapiens was 25.3. In addition, the concentration for half-maximal inhibition (IC50) at 48 h in [4] was above 100 µM; in [5], above 10 µM; in [6], above 10 µM.
Turning to `O=C1c2ccccc2-c2nccc3cc(O)cc1c23`, the “fold change (FC)” value in series [1] was 2.675. For the same compound, the IC50 in [2] turned out to be 1.26 µM; in series [3], 23.5 µM. Moreover, in the series filed under Homo sapiens, the Ratio IC50 was 18.6.
With `O=C1c2ccccc2-c2nccc3cc(OCCCCCN4CCN(c5cccc(Cl)c5Cl)CC4)cc1c23`, the “fold change (FC)” value in series [1] worked out at 0.049. For the same compound, the half-maximal inhibitory concentration (IC50) in series [2] was 0.006 µM; in series [3], 0.89 µM. Also, the Ratio IC50 in the series filed under Homo sapiens was found to be 148. Besides, the figures for the IC50 at 48 h in [4], in [5] and in [6] were above 100 µM, above 10 µM and above 10 µM, respectively.
Consider `O=C1c2ccccc2-c2nccc3cc(OCCCCN4CCN(c5ccccc5F)CC4)cc1c23`, for which the “fold change (FC)” value in series [1] is reported as 0.048. Further, the IC50 in [2] is 0.008 µM; in series [3] it was 1.49 µM. The Ratio IC50 in the series listed under Homo sapiens is 186. For the same compound, the half-maximal inhibitory concentration (IC50) at 48 h was above 100 µM in series [4], above 10 µM in series [5] and above 10 µM in [6].
For the compound `O=C1c2ccccc2-c2nccc3cc(OCCCCN4CCN(c5ccccc5)CC4)cc1c23`, in series [1], the “fold change (FC)” value was determined as 1.341. The concentration for half-maximal inhibition (IC50) in series [2] came to 0.049 µM; in series [3], 3.42 µM. Also, the Ratio IC50 in the series listed under Homo sapiens came out at 69.8. Also, the concentration for half-maximal inhibition (IC50) at 48 h in [4] is above 100 µM; in series [5] it was above 10 µM; in series [6] it was above 10 µM.
For `O=C1c2ccccc2-c2nccc3cc(OCCCN4CCN(c5cccc(Cl)c5Cl)CC4)cc1c23`, the “fold change (FC)” value in series [1] is listed as 0.055. Also, the IC50 in [2] came out at 0.011 µM; in series [3], 1.53 µM. For the same compound, the Ratio IC50 in the series filed under Homo sapiens amounted to 139. Also, the results for the IC50 at 48 h in series [4], in series [5] and in [6] were above 100 µM, above 10 µM and above 10 µM, respectively.
With `CNCCC(Oc1ccc(C(F)(F)F)cc1)c1ccccc1` (centres undefined), the result with Mus musculus [7] and in the series on Mus musculus [8] was Active.
Turning to `O=C1c2ccccc2-c2nccc3cc(OCCCN4CCN(c5ccccc5)CC4)cc1c23`, the “fold change (FC)” value in [1] is 0.069. For the same compound, the IC50 in series [2] came out at 0.009 µM; in [3], 0.85 µM. Also, in the series listed under Homo sapiens, the Ratio IC50 is 94.4. Further, the half-inhibitory concentration (IC50) at 48 h in [4] was above 100 µM; in [5] it was above 10 µM; in [6] it was above 10 µM.
Regarding `O=C1c2ccccc2-c2nccc3cc(OCCCCN4CCN(c5cccc(Cl)c5Cl)CC4)cc1c23`, the “fold change (FC)” value in [1] stood at 0.578. For the same compound, the results for the half-maximal inhibitory concentration (IC50) in series [2] and in [3] were 0.072 µM and 2.16 µM, respectively. Further, the Ratio IC50 in the series filed under Homo sapiens came out at 30. The results for the IC50 at 48 h in [4], in series [5] and in [6] were above 100 µM, above 10 µM and above 10 µM, respectively.
Take `COc1ccccc1N1CCN(CCCCCOc2cc3c4c(nccc4c2)-c2ccccc2C3=O)CC1`: in [1], the “fold change (FC)” value worked out at 0.142. In addition, the 50% inhibitory concentration (IC50) in [2] is 0.014 µM; in series [3], 1.38 µM. Further, the Ratio IC50 in the series filed under Homo sapiens turned out to be 98.6. Also, the IC50 at 48 h is above 100 µM in series [4], above 10 µM in series [5] and above 10 µM in [6].
Turning to `O=C1c2ccccc2-c2nccc3cc(OCCCCCN4CCN(c5ccccc5)CC4)cc1c23`, in [1], the “fold change (FC)” value is 0.06. Also, the IC50 in series [2] was 0.009 µM; in [3], 1.46 µM. For the same compound, the Ratio IC50 in the series filed under Homo sapiens stood at 162. The IC50 at 48 h was above 100 µM in series [4], above 10 µM in [5] and above 10 µM in [6].
Take `O=C1c2ccccc2-c2nccc3cc(OCCCCCN4CCN(c5ccccc5Cl)CC4)cc1c23`: the “fold change (FC)” value in [1] is on record as 1.804. In addition, the 50% inhibitory concentration (IC50) in [2] amounted to 0.086 µM; in [3], 4.19 µM. For the same compound, the Ratio IC50 in the series listed under Homo sapiens was 48.7. Moreover, the concentration for half-maximal inhibition (IC50) at 48 h was above 100 µM in [4], above 10 µM in [5] and above 10 µM in series [6].
Regarding `COc1ccccc1N1CCN(CCCOc2cc3c4c(nccc4c2)-c2ccccc2C3=O)CC1`, the “fold change (FC)” value in series [1] is 0.2. The figures for the concentration for half-maximal inhibition (IC50) in [2] and in [3] were 0.054 µM and 3.26 µM, respectively. Further, in the series listed under Homo sapiens, the Ratio IC50 worked out at 60.4. Further, the results for the IC50 at 48 h in [4], in series [5] and in [6] were above 100 µM, above 10 µM and above 10 µM, respectively.
As to `COc1ccccc1N1CCN(CCCCOc2cc3c4c(nccc4c2)-c2ccccc2C3=O)CC1`, in [1], the “fold change (FC)” value turned out to be 0.685. In addition, the IC50 is 0.091 µM in series [2] and 4.28 µM in [3]. Further, the Ratio IC50 in the series filed under Homo sapiens came to 47. The IC50 at 48 h in series [4] was above 100 µM; in [5], above 10 µM; in [6], above 10 µM.
`O=C1c2ccccc2-c2nccc3cc(OCCCN4CCN(c5ccccc5F)CC4)cc1c23`: in series [1], the “fold change (FC)” value is reported as 0.038. For the same compound, the IC50 in [2] is 0.005 µM; in series [3], 1.01 µM. Moreover, the Ratio IC50 in the series listed under Homo sapiens is 202. The 50% inhibitory concentration (IC50) at 48 h in series [4] is above 100 µM; in [5] it was above 10 µM; in series [6] it was above 10 µM.

The record behind these values is ChEMBL document CHEMBL5108057, “Development of MAO-A and 5-HT2AR Dual Inhibitors with Improved Antidepressant Activity” (J Med Chem, 2022).
